Experimental data as given in ChEMBL document CHEMBL4699542, “Design and synthesis of novel methoxypyridine-derived gamma-secretase modulators” (Bioorg Med Chem, 2020).

Tested on: Gamma-secretase
Assay: Inhibition of gamma secretase in human H4 cells overexpressing APP751 transfected with Myc-tagged Notch assessed as accumulation of Notch substrate at 100 to 300 nM incubated for 24 hrs by Western blot analysis
Format: cell-based
Settings: h4, 24 h, 0.3 µM, dose 100-300 nM; call rule not given here
How it was run: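 H4 neuroglioma cells stably overexpressing human APP751 were transfected with Myc-tagged NΔE Notch, then treated 24 h with 1 or 10 μM modulator, 100 or 300 nM DAPT, or vehicle. Cells harvested 48 h post-transfection. Western blot with anti-Myc detected NΔE and NICD; β-actin served as loading control.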

- inhibition (INH): Active
Compound: C[C@H](NC(=O)Cc1cc(F)cc(F)c1)C(=O)N[C@H](C(=O)OC(C)(C)C)c1ccccc1
